ChEMBL document CHEMBL1122603, “2-Acetylpyridine thiosemicarbazones. 9. Derivatives of 2-acetylpyridine 1-oxide as potential antimalarial agents” (1984)
≈ marks a conversion by molar mass, not a printed value.

Tests used:
Mus musculus [1] = experiment: In vivo antimalarial activity against Plasmodium berghei in the mice (Mus musculus) at 320 mg/kg dosage; C=cure; type: functional, organism-based; set-up: dose 320 mg/kg
Procedure, shortened: (§1)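 Mortality-based mouse test against the drug-sensitive P. berghei strain KBG 173, run at the Leo Rane Laboratory. Groups of five mice per dose level were scored for cures and for toxic deaths.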

Plasmodium berghei [2] = experiment: Increase in mean survival time in Plasmodium berghei inoculated mice (Mus musculus) following 40 mg/kg administration; type: functional
Mus musculus [3] = experiment: In vivo antimalarial activity against Plasmodium berghei in the mice (Mus musculus) at 640 mg/kg dosage; C=cure; type: functional, organism-based; set-up: dose 640 mg/kg; procedure, shortened: as §1
Mus musculus [4] = experiment: In vivo antimalarial activity against Plasmodium berghei in the mice (Mus musculus) at 80 mg/kg dosage; type: functional; procedure, shortened: as §1
Plasmodium berghei [5] = experiment: Increase in mean survival time in Plasmodium berghei inoculated mice (Mus musculus) following 160 mg/kg administration; type: functional
Mus musculus [6] = experiment: In vivo antimalarial activity against Plasmodium berghei in the mice (Mus musculus) at 640 mg/kg dosage; type: functional; procedure, shortened: as §1
Mus musculus [7] = experiment: In vivo antimalarial activity against Plasmodium berghei in the mice (Mus musculus) at 320 mg/kg dosage; type: functional; procedure, shortened: as §1
Plasmodium falciparum [8] = experiment: In vitro antimalarial potency against chloroquine-sensitive, pyrimethamine-resistant Plasmodium falciparum CAMP; type: functional; conditions: read-out: ID50 (the source's name)
Procedure, shortened: (§2)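 Semiautomated culture assay on P. falciparum. Stocks were 1 mg/mL in 1:1 DMSO/EtOH, diluted in culture medium as seven 2-fold steps over a 64-fold range, with chloroquine and mefloquine as plate controls. Plates ran 24 h at 37 °C under 5% O2/5% CO2/90% N2, then [G-3H]hypoxanthine was added for 18 h more. Harvested incorporation was read by scintillation counting as the viability index.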

Plasmodium falciparum [9] = experiment: In vitro antimalarial potency against multidrug-resistant Plasmodium falciparum Vietnam Smith strain; type: functional; conditions: read-out: ID50 (the source's name); procedure, shortened: as §2
Mus musculus [10] = experiment: In vivo antimalarial activity against Plasmodium berghei in the mice (Mus musculus) at 160 mg/kg dosage; C=cure; type: functional, organism-based; set-up: dose 160 mg/kg; procedure, shortened: as §1
Mus musculus [11] = experiment: In vivo antimalarial activity against Plasmodium berghei in the mice (Mus musculus) at 640 mg/kg dosage; T= Toxicity; type: functional, organism-based; set-up: dose 640 mg/kg; procedure, shortened: as §1
Mus musculus [12] = experiment: In vivo antimalarial activity against Plasmodium berghei in the mice (Mus musculus) at 320 mg/kg dosage; T= Toxicity; type: functional, organism-based; set-up: dose 320 mg/kg; procedure, shortened: as §1
Mus musculus [13] = experiment: In vivo antimalarial activity against Plasmodium berghei in the mice (Mus musculus) at 80 mg/kg dosage; C=cure; type: functional, organism-based; set-up: dose 80 mg/kg; procedure, shortened: as §1
Mus musculus [14] = experiment: In vivo antimalarial activity against Plasmodium berghei in the mice (Mus musculus) at 20 mg/kg dosage; type: functional; procedure, shortened: as §1
Mus musculus [15] = experiment: In vivo antimalarial activity against Plasmodium berghei in the mice (Mus musculus) at 160 mg/kg dosage; type: functional; procedure, shortened: as §1
Mus musculus [16] = experiment: In vivo antimalarial activity against Plasmodium berghei in the mice (Mus musculus) at 40 mg/kg dosage; type: functional; procedure, shortened: as §1

Compound: C/C(=N\N=C(/S)N1CCCCC1)c1cccc[n+]1[O-]
- cure outcome (Mus musculus [1]): Cures
- increase in mean survival time (Plasmodium berghei [2]): 3.5 days
- cures (mice cured) (Mus musculus [3]): Cures
- increase in mean survival time (Mus musculus [4]): 1.3 days
- increase in mean survival time (Plasmodium berghei [5]): 6.3 days

Compound: 3-Aza-bicyclo[3.2.2]nonane-3-carbothioic acid [1-(1-oxy-pyridin-2-yl)-ethylidene]-hydrazide; compound with copper(I) chloride
- increase in mean survival time (Plasmodium berghei [2]): -0.3 days
- increase in mean survival time (Mus musculus [6]): 2.4 days
- increase in mean survival time (Plasmodium berghei [5]): 1.4 days

Compound: CC(N/N=C(\S)N1CCCCCC1)c1cccc[n+]1[O-] (stereo not drawn)
- increase in mean survival time (Mus musculus [7]): 1.6 days
- increase in mean survival time (Plasmodium berghei [2]): -0.2 days
- increase in mean survival time (Mus musculus [6]): 3.5 days
- increase in mean survival time (Mus musculus [4]): 0.4 days
- increase in mean survival time (Plasmodium berghei [5]): 0.8 days

Compound: CCOC(=O)N1CCN(/C(S)=N/NC(C)c2cccc[n+]2[O-])CC1 (stereo not drawn)
- increase in mean survival time (Mus musculus [7]): 8 days
- increase in mean survival time (Plasmodium berghei [2]; 40 mg/kg): 1.2 days
- increase in mean survival time (Mus musculus [6]): 9 days
- increase in mean survival time (Mus musculus [4]): 6 days
- increase in mean survival time (Plasmodium berghei [5]): 6.6 days

Compound: C/C(=N\N=C(/S)N1CCCCCC1)c1cccc[n+]1[O-]
- increase in mean survival time (Mus musculus [7]): 4.9 days
- increase in mean survival time (Plasmodium berghei [2]): 0.9 days
- increase in mean survival time (Mus musculus [6]): 7.1 days
- increase in mean survival time (Mus musculus [4]): 0.7 days
- increase in mean survival time (Plasmodium berghei [5]): 3.1 days

Compound: C/C(=N\N=C(/S)N1CCN(c2ccccc2)CC1)c1cccc[n+]1[O-]
- IC50 (Plasmodium falciparum [8]): 0.062 µg/mL (≈ 0.174 µM)
- increase in mean survival time (Mus musculus [7]): 9.1 days
- increase in mean survival time (Plasmodium berghei [2]): 0.1 days
- increase in mean survival time (Mus musculus [6]): 8.3 days
- increase in mean survival time (Mus musculus [4]): 1.7 days
- increase in mean survival time (Plasmodium berghei [5]): 3.5 days

Compound: CC(N/N=C(\S)N1CCCC1)c1cccc[n+]1[O-] (stereo not drawn)
- increase in mean survival time (Plasmodium berghei [2]): 0.8 days
- increase in mean survival time (Mus musculus [6]): 1.6 days
- increase in mean survival time (Plasmodium berghei [5]): 0 days

Compound: C/C(=N\N=C(/S)N1CCN(c2ccccn2)CC1)c1cccc[n+]1[O-]
- cure outcome (Mus musculus [1]): Cures
- increase in mean survival time (Plasmodium berghei [2]): 0.5 days
- cures (mice cured) (Mus musculus [3]): Cures
- increase in mean survival time (Mus musculus [4]): 0.3 days
- increase in mean survival time (Plasmodium berghei [5]): 1.9 days

Compound: C/C(=N\N=C(/S)N1CCCCC1C)c1cccc[n+]1[O-] (stereo not drawn)
- IC50 (Plasmodium falciparum [8]): 0.077 µg/mL (≈ 0.263 µM)
- IC50 (Plasmodium falciparum [9]): 0.08 µg/mL (≈ 0.274 µM)
- cure outcome (Mus musculus [1]): Cures
- increase in mean survival time (Plasmodium berghei [2]): 2.3 days
- cures (mice cured) (Mus musculus [3]): Cures
- increase in mean survival time (Mus musculus [4]): 3.3 days
- increase in mean survival time (Mus musculus [10]): Cures

Compound: C/C(=N\N=C(/S)N1CC2CCC(CC2)C1)c1cccc[n+]1[O-]
- IC50 (Plasmodium falciparum [8]): 0.086 µg/mL (≈ 0.27 µM)
- IC50 (Plasmodium falciparum [9]): 0.083 µg/mL (≈ 0.261 µM)
- increase in mean survival time (Mus musculus [7]): 4.9 days
- increase in mean survival time (Plasmodium berghei [2]): -0.7 days
- cures (mice cured) (Mus musculus [3]): Cures
- increase in mean survival time (Mus musculus [4]): 0.1 days
- increase in mean survival time (Plasmodium berghei [5]): 1.1 days

Compound: C/C(=N\N=C(/S)N1CCCC(C)C1)c1cccc[n+]1[O-] (stereo not drawn)
- IC50 (Plasmodium falciparum [8]): 0.039 µg/mL (≈ 0.133 µM)
- IC50 (Plasmodium falciparum [9]): 0.051 µg/mL (≈ 0.174 µM)
- increase in mean survival time (Mus musculus [7]): 1.4 days
- increase in mean survival time (Plasmodium berghei [2]): 1.5 days
- cures (mice cured) (Mus musculus [3]): Cures
- increase in mean survival time (Mus musculus [4]): 1.6 days
- increase in mean survival time (Plasmodium berghei [5]): 4.7 days

Compound: C/C(=N\N=C(/S)N1CCN(C=O)CC1)c1cccc[n+]1[O-]
- increase in mean survival time (Plasmodium berghei [2]): -0.3 days
- increase in mean survival time (Mus musculus [11]): Toxic
- increase in mean survival time (Plasmodium berghei [5]): 0.3 days

Compound: C/C(=N\N=C(/S)N1CC(C)OC(C)C1)c1cccc[n+]1[O-] (stereo not drawn)
- IC50 (Plasmodium falciparum [8]): 0.041 µg/mL (≈ 0.133 µM)
- IC50 (Plasmodium falciparum [9]): 0.046 µg/mL (≈ 0.149 µM)
- increase in mean survival time (Plasmodium berghei [2]): 4.9 days
- cures (mice cured) (Mus musculus [3]): Cures
- increase in mean survival time (Mus musculus [4]): 6.1 days
- increase in mean survival time (Plasmodium berghei [5]): 6.1 days

Compound: CC(N/N=C(\S)N1CCN(c2ccccn2)CC1)c1cccc[n+]1[O-] (stereo not drawn)
- increase in mean survival time (Mus musculus [6]): 3.4 days
- increase in mean survival time (Plasmodium berghei [5]): 0.2 days

Compound: CCOC(=O)N1CCN(/C(S)=N/N=C(\C)c2cccc[n+]2[O-])CC1
- increase in mean survival time (Mus musculus [12]): Toxic
- increase in mean survival time (Plasmodium berghei [2]): 4.7 days
- increase in mean survival time (Mus musculus [11]): Toxic
- increase in mean survival time (Mus musculus [13]): Cures
- increase in mean survival time (Mus musculus [10]): Cures

Compound: C/C(=N\N=C(/S)N1CCC(C)CC1)c1cccc[n+]1[O-]
- IC50 (Plasmodium falciparum [8]): 0.074 µg/mL (≈ 0.253 µM)
- IC50 (Plasmodium falciparum [9]): 0.073 µg/mL (≈ 0.25 µM)
- increase in mean survival time (Mus musculus [7]): 4.2 days
- increase in mean survival time (Plasmodium berghei [2]): 0.6 days
- cures (mice cured) (Mus musculus [3]): Cures
- increase in mean survival time (Mus musculus [4]): 2.2 days
- increase in mean survival time (Plasmodium berghei [5]): 2.3 days

Compound: C/C(=N\N=C(/S)N1CCCC1)c1cccc[n+]1[O-]
- IC50 (Plasmodium falciparum [8]): 0.048 µg/mL (≈ 0.182 µM)
- IC50 (Plasmodium falciparum [9]): 0.044 µg/mL (≈ 0.166 µM)
- cure outcome (Mus musculus [1]): Cures
- increase in mean survival time (Plasmodium berghei [2]): 0.9 days
- increase in mean survival time (Mus musculus [6]): 5.9 days
- increase in mean survival time (Mus musculus [4]): 1.1 days
- increase in mean survival time (Plasmodium berghei [5]): 1.5 days

Compound: C/C(=N\N=C(/S)N1CCSCC1)c1cccc[n+]1[O-]
- IC50 (Plasmodium falciparum [8]): 0.044 µg/mL (≈ 0.148 µM)
- increase in mean survival time (Plasmodium berghei [2]): 0.1 days
- increase in mean survival time (Mus musculus [6]): 1.5 days
- increase in mean survival time (Plasmodium berghei [5]): 0.9 days

Compound: CC(N/N=C(\S)N1CCCCC1)c1cccc[n+]1[O-] (stereo not drawn)
- increase in mean survival time (Plasmodium berghei [2]): 0.2 days
- increase in mean survival time (Mus musculus [6]): 1.8 days
- increase in mean survival time (Plasmodium berghei [5]): 0.2 days

Compound: CC(N/N=C(\S)N1CC2CCC(CC2)C1)c1cccc[n+]1[O-] (stereo not drawn)
- increase in mean survival time (Mus musculus [7]): 2.5 days
- increase in mean survival time (Plasmodium berghei [2]): -0.3 days
- cures (mice cured) (Mus musculus [3]): Cures
- increase in mean survival time (Mus musculus [4]): 0.7 days
- increase in mean survival time (Plasmodium berghei [5]): 0.9 days
- increase in mean survival time (Mus musculus [14]): -0.1 days

Compound: C/C(=N\N=C(/S)N(C)C)c1cccc[n+]1[O-]
- increase in mean survival time (Mus musculus [15]): 4.2 days
- increase in mean survival time (Mus musculus [12]): Toxic
- increase in mean survival time (Mus musculus [16]): 2.3 days
- IC50 (Plasmodium falciparum [8]): 0.054 µg/mL (≈ 0.227 µM)
- IC50 (Plasmodium falciparum [9]): 0.078 µg/mL (≈ 0.327 µM)
- increase in mean survival time (Mus musculus [6]): 6.9 days
- increase in mean survival time (Mus musculus [4]): 0.7 days
